# Published values collected from several papers.
# Each line is one published result; the experiments were not run side by side.
# RPS6KA2: Ribosomal protein S6 kinase alpha-2 (RPS6KA2, Homo sapiens, UniProt Q15349)
# RPS6KA2 C-terminal kinase domain: Ribosomal protein S6 kinase alpha-2, C-terminal kinase domain (RPS6KA2, Homo sapiens, UniProt Q15349)
# RPS6KA2 N-terminal kinase domain: Ribosomal protein S6 kinase alpha-2, N-terminal kinase domain (RPS6KA2, Homo sapiens, UniProt Q15349)
SMILES,target,effect on,mode,technique,concentration,measurement,result
Cc1cc(NC(=O)c2cccc3cc(-c4cccc5[nH]nc(N)c45)ccc23)ccc1F,RPS6KA2,enzyme activity,inhibitor,,0.1 µM,activity vs control,95%
COc1cc(Cl)c(C(=O)N[C@@H](CN[C@H]2CC[C@@H](N)CC2)Cc2ccc(C#N)cc2)cc1-c1ccc(CN[C@H](C)c2ccc(C)cc2)o1,RPS6KA2,enzyme activity,inhibitor,,1 µM,remaining activity,106%
O=C(O)[C@@H]1[C@@H](Cn2nnc3ccccc3c2=O)CC[C@H]1C(=O)c1ccc(OCCC2CCOCC2)cc1,RPS6KA2 C-terminal kinase domain,cell-free assay,,competition with immobilised ligand,1 µM,remaining binding,100%
COc1ccnn2ncc(-c3ccnc(N(C)C)n3)c12,RPS6KA2 N-terminal kinase domain,binding,,competition with immobilised ligand,1 µM,remaining binding,74%
Cc1ccc(NC(=O)c2ccc(C)c(C(F)(F)F)c2)cc1C#Cc1nn(C2CCC(O)CC2)c2ncnc(N)c12 (stereo not shown),RPS6KA2,cell-free assay,,,10 µM,remaining signal,38%
Cn1cc(Cl)c2c(Oc3c(F)cc(Nc4cc(Cl)nc(N)n4)cc3F)ccnc21,RPS6KA2 N-terminal kinase domain,cell-free assay,,competition with immobilised ligand,0.1 µM,remaining binding,95%
Cc1ccc(C(=O)NCc2ccsc2)cc1C#Cc1cn(C(C)C)c2ncnc(N)c12,RPS6KA2,enzyme activity,inhibitor,,1 µM,activity vs control,85%
C[C@@H]1CCN(c2nccc(-c3cnn4ncccc34)n2)C1,RPS6KA2 C-terminal kinase domain,binding,,competition with immobilised ligand,1 µM,remaining binding,45%
O=C(NCCCC1CCCCC1)c1ccc(CNC(=O)c2cnn(-c3ccccc3)c2C(F)(F)F)cc1,RPS6KA2 C-terminal kinase domain,cell-free assay,,competition with immobilised ligand,0.1 µM,remaining binding,96%
CCOc1cc(-c2nncn2C)ccc1Nc1ncc2cc(C)nc(NCC(C)(C)C)c2n1,RPS6KA2,enzyme activity,inhibitor,FRET,1 µM,inhibition,< 15%
COc1ccc2c(O[C@@H]3C[C@H]4C(=O)N[C@]5(C(=O)O)CC5/C=C\CCCCC[C@H](NC(=O)OC5CCCC5)C(=O)N4C3)cc(-c3csc(NC(=O)C(C)C)n3)nc2c1C (stereo partly shown),RPS6KA2 N-terminal kinase domain,cell-free assay,,competition with immobilised ligand,1 µM,remaining binding,100%
CCCS(=O)(=O)Nc1ccc(F)c(C(=O)c2c[nH]c3ncc(-c4ccc(Cl)cc4)cc23)c1F,RPS6KA2,enzyme activity,inhibitor,,1 µM,inhibition,< 10%
c1cnn2ncc(-c3ccnc(N4CCC45COC5)n3)c2c1,RPS6KA2 N-terminal kinase domain,binding,,competition with immobilised ligand,1 µM,remaining binding,95%
Cc1ccc(C(=O)Nc2ccc(CN3CCN(C)CC3)c(C(F)(F)F)c2)cc1C#Cc1cnc2cccnn12,RPS6KA2,enzyme activity,inhibitor,,23.5 nM,remaining activity,100%
O=C(NC[C@@H]1[C@H]2CN(C(=O)OCc3cc(C(F)(F)F)cc(C(F)(F)F)c3)C[C@@H]12)c1ccc2[nH]nnc2c1,RPS6KA2 C-terminal kinase domain,cell-free assay,,competition with immobilised ligand,1 µM,remaining binding,84%
CC1CCCN1c1nccc(-c2cnn3ncccc23)n1 (stereo not shown),RPS6KA2 C-terminal kinase domain,binding,,competition with immobilised ligand,1 µM,remaining binding,100%
